MrgX1 PAM: human MrgX1 positive allosteric modulation, primary screen; Q96LB2; MrgX1-HEK293, Fluo-4 calcium flux, FDSS; hits give high values; B-score at 10 µM; 0.63% of 310,000 active;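 active = plate-corrected calcium response at least 3 library SD above typical, normal starting fluorescence, not activating the receptor alone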;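 note: compound read alongside a low EC10 to EC30 dose of BAM8-22 agonist; peak minus trough fluorescence over baseline measured at the second addition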
Target sequence (Q96LB2 whole entry, looked up): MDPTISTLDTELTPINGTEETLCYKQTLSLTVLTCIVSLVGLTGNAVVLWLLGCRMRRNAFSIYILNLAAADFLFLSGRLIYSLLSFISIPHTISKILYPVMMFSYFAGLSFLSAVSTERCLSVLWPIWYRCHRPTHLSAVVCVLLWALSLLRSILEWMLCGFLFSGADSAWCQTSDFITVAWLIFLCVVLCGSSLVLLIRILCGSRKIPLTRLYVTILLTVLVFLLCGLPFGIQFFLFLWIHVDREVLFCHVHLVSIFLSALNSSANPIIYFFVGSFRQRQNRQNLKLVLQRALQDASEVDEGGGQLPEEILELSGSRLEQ
MrgX1 antag: human MrgX1 receptor antagonism, primary screen. Q96LB2. 1.3% of 310,000 active. MRGX1-HEK293 calcium flux, Fluo-4, BAM8-22 antagonism; hits give low values. B-score at 10 µM;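 active = calcium-response B-score plate-corrected more than 3 library SD below zero, starting fluorescence within 5 deviations, no agonist response on first addition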;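 note: peak minus trough fluorescence over baseline after final BAM8-22 challenge near maximal dose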
RGS4 block: inhibitors of human RGS4; AID 463165; HEK293 M3R/RGS4 inducible, Fluo-4 calcium flux; hits give high values; triggered by carbachol at its EC20; P49798; 0.45% of 310,000 active; B-score at 10 µM;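 active = B-score, a plate-corrected calcium signal, over three deviations above library mean, with baseline fluorescence within five deviations of library mean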;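 note: RGS4 expression induced by doxycycline in cells with stable M3 receptor; B-score is computed from the integrated fluorescence ratio over baseline after carbachol; higher B-score means a larger calcium signal and so more RGS4 inhibition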
Target sequence (P49798 whole entry, looked up): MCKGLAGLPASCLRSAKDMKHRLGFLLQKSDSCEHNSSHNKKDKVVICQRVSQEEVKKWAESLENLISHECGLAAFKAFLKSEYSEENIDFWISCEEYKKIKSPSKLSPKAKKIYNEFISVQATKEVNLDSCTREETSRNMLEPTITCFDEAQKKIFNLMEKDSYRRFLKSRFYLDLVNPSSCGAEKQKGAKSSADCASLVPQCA
RGS4 act: potentiators or activators of RGS4. HEK293 M3R/inducible RGS4, carbachol calcium flux Fluo4; hits give low values. B-score at 10 µM. 0.92% of 310,000 active. AID 463111;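 active = B-score of the integrated calcium signal more than 4 SD below the library mean, with starting fluorescence not abnormally high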;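 note: negative B-score means reduced calcium response which marks RGS4 activation or potentiation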
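Material: M3R-expressing HEK293 line, RGS4 induced by doxycycline | Schedule: Overnight RGS4 induction, 30 min dye load 37 °C, 20 min compound RT | Measured by: Fluo4 fluorescence kinetic imaging of calcium | Read-out: Integrated calcium ratio converted to B score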
MrgX1 agonist: human MrgX1 receptor agonism, primary screen; MrgX1-HEK293 cells, Fluo-4 calcium fluorescence, agonist mode; hits give high values; Q96LB2; 0.44% of 310,000 active; B-score at 10 µM;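 active = calcium response B-score plate-corrected fluorescence ratio at least 3 library SD, with starting fluorescence B-score inside 5 SD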
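Material: MrgX1-expressing HEK293 cells; input: 15,000 cells per well; doses: test compound given as first of three sequential additions; schedule: overnight plating before 1 h dye loading; technique: Fluo-4 NW calcium-flux fluorescence, kinetic read; evaluation: baseline-normalised fluorescence change ratio, B-scored; control set: plate-wise positive and negative controls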
MrgX1 antag conf: human MrgX1 receptor antagonism, re-confirmation screen; AID 602420; MrgX1-HEK293, BAM8-22 calcium flux, Fluo-4; hits give low values; shares compounds with MrgX1 antag; 19% of 2,300 active; remaining BAM8-22 calcium response % of control (hits give low values), % at 10 µM;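 active = remaining agonist calcium response no higher than 100% minus 3 SD of agonist-only control wells, with starting fluorescence near control levels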;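 note: agonist BAM8-22 given at a near maximal EC90 to ECmax level; peak minus minimum fluorescence divided by baseline after agonist addition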
HEK293 Ca flux: activity in parental HEK293 cells lacking MrgX1; 2% of 4,000 active; shares compounds with MrgX1 antag; fluorescence ratio F(max-min)/F0 at 10 µM; Fluo-4 calcium fluorescence, FDSS;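 active = duplicate-averaged calcium fluorescence ratio at least three times the standard deviation of buffer wells, a nonspecific response in parental cells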
HEK293 Ca counter: activity in parental HEK293 cells without MrgX1 | parental HEK293 calcium flux, Fluo-4 fluorescence ratio; hits give high values | 0.4% of 4,000 active | shares compounds with MrgX1 antag | fluorescence ratio F(max-min)/F0 at 10 µM;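 active = calcium fluorescence ratio, averaged over duplicates, at least 3 SD of the buffer-well ratio, meaning a nonspecific response in receptor-free cells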;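 note: untransfected parental HEK293 lacking MrgX1 used as counterscreen for MrgX1 allosteric activators; fluorescence change taken during the second addition on a kinetic imager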
HEK293 Ca cntr2: counter-screen for MrgX1 activators: effect in parental HEK293 cells | AID 624115 | Fluo-4 calcium fluorescence (FDSS); hits give high values | fluorescence ratio F(max-min)/F0 at 10 µM | shares compounds with MrgX1 antag | 8.7% of 4,000 active;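 active = calcium fluorescence ratio at least three times the spread of buffer wells, meaning a non-specific response in parental cells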
Numbers without * were called inactive; i = inactive; x = not tested or not shown. The list is not random: actives were taken first. Their share in the collection is about 3.5%.

SMILES | MrgX1 PAM | MrgX1 antag | RGS4 block | RGS4 act | MrgX1 agonist | MrgX1 antag conf | HEK293 Ca flux | HEK293 Ca counter | HEK293 Ca cntr2
COc1ccc(Cn2c(C)ccc2C)cc1 | i | -6.34* | i | i | i | i | i | i | i
COc1cc(C(=O)CCN2CCC(c3ccccc3)C2)cc(OC)c1OC (stereo not drawn) | i | i | i | i | i | x | x | x | x
CN1CCN(Cc2nc3ccccc3c(=O)n2CC#N)CC1 | i | -5.61* | i | i | i | i | i | i | i
Cc1nc2sc3c(c2c(=O)o1)CC(C)(C)OC3 | i | -6.12* | i | i | i | i | i | i | i
CCOc1nc(Nc2ccc(OC)c(Cl)c2)nc(OCC)n1 | i | -4.8* | i | i | i | i | i | i | i
CC(C)Oc1ccc(C(CC(=O)O)n2cnnn2)cc1 (stereo not drawn) | i | i | i | i | i | x | x | x | x
CC1(C)OC2C(O1)[C@@H](CO)O[C@H]2n1cnc2c(N)ncnc21 (stereo partly drawn) | i | i | i | i | i | x | x | x | x
COc1ccc(CNC(=O)CCC2N=C3c4ccccc4N=C(SCC(=O)NCC4CCCO4)N3C2=O)cc1 (stereo not drawn) | i | i | i | i | i | x | x | x | x
CCOC(=O)c1sc(=NC(=O)CCS(=O)(=O)c2ccccc2)n(C)c1C | i | -5.66* | i | i | i | i | i | i | i
Cc1cc(C)nc(SCC(=O)NC2CCCCC2C)n1 (stereo not drawn) | i | i | i | i | i | x | x | x | x
CSCCC(N=C(NS(=O)(=O)c1ccc(C)cc1)c1ccccc1)C(=O)O (stereo not drawn) | i | i | i | i | i | x | x | x | x
CC(C)(C)N1C(=O)c2ccc(C(=O)Nc3ccc(O)cc3)cc2C1=O | i | i | i | i | i | x | x | x | x
CN1CCN(C(=O)CSc2nc(-c3cccs3)cc(-c3cccs3)c2C#N)CC1 | i | i | i | i | i | x | x | x | x
Cc1ccc(-c2nnc(SCC(=O)NC(=O)Nc3ccc(C)cc3C)n2N)cc1 | i | i | i | i | i | x | x | x | x
COc1ccc(-c2nc(N3CCN(C)CC3)sc2-c2ccc(OC)cc2)cc1 | i | i | i | i | i | x | x | x | x
COc1ccc(Cc2nc3ccc(C(=O)NCC(C)(C)OC)cc3o2)cc1 | i | -6.31* | i | i | i | i | i | i | i
CC1(C2CC(C(F)(F)F)n3nc(C(=O)O)cc3N2)CC1 (stereo not drawn) | i | i | i | i | i | x | x | x | x
Cn1cc([C@@H]2C[C@H]3CN(Cc4cccc(Cl)c4)C(=O)[C@]34CCCN24)c2ccccc21 | i | -5.22* | i | i | i | i | i | i | i
CCCC[C@@H]1CNC(=O)C(=O)N1CC(C)(C)C | i | -7.17* | i | i | i | i | i | i | i
Cc1ccc(C(=O)NC(N(C)C)C(Cl)(Cl)Cl)cc1 (stereo not drawn) | i | -4.53* | i | i | i | i | i | i | i
COc1ccccc1-c1cn[nH]c1-c1ccc(OCC(=O)NN)cc1O | i | i | i | i | i | x | x | x | x
COc1ccc2c(=O)c(N3C(=O)c4ccccc4C3=O)c(C)oc2c1 | i | -5.25* | i | i | i | i | i | i | i
COc1ccc(-c2csc(/C(C#N)=C\c3ccc(O)c([N+](=O)[O-])c3)n2)cc1OC | i | -11.2* | i | i | i | 41.2%* | i | i | i
CCOC1OC(=O)C(Cl)=C1Nc1cc(C)ccc1C (stereo not drawn) | i | i | i | i | i | x | x | x | x
Cc1ccc(-c2nnc(SCC(N)=O)n2C)cc1 | i | -4.95* | i | i | i | i | i | i | i
SMILES | MrgX1 PAM | MrgX1 antag | RGS4 block | RGS4 act | MrgX1 agonist | MrgX1 antag conf | HEK293 Ca flux | HEK293 Ca counter | HEK293 Ca cntr2
C=C(C)COc1ccc(-c2nc(N)ncc2Oc2ccc(OC)cc2)c(O)c1 | i | -4.62* | i | i | i | i | i | i | i
CCn1cc(CN2CCc3c([nH]c4ccccc34)C2c2cccc(OC)c2OC)c(C)n1 (stereo not drawn) | i | -5.4* | i | i | i | i | i | i | i
CS(=O)(=O)N(Cc1ccc(C(=O)N2CCc3ccccc3C2)cc1)c1ccccc1 | i | -7.53* | i | i | i | i | i | i | i
CCC(C)C(NC(=O)c1ccc(Cl)cc1)C(=O)Nc1cccnc1 (stereo not drawn) | i | -7.59* | i | i | i | i | i | i | i
Cc1cc2nc(/C=C/c3nc4cc(C)c(C)cc4[nH]3)[nH]c2cc1C | i | i | i | i | i | x | x | x | x
CCC1Sc2ccc(S(=O)(=O)CCC(=O)NCc3ccco3)cc2NC1=O (stereo not drawn) | i | i | i | i | i | x | x | x | x
CC(=O)c1c(C)[nH]c(C(=O)Nc2nc(-c3ccc(-c4ccccc4)cc3)cs2)c1C | i | -12.4* | i | i | i | 52.0%* | i | i | i
CC(=O)c1cccc(NC(=O)c2ccc3c(=O)n4c(nc3c2)CCCCC4)c1 | i | i | i | i | i | x | x | x | x
COc1cccc(CNc2nc(SC)ncc2CO)c1 | i | -4.77* | i | i | i | 80.3%* | i | i | i
O=C(O)CCC(=O)N(Cc1ccco1)C1CC(=O)N(c2ccccc2)C1=O (stereo not drawn) | i | i | i | i | i | x | x | x | x
CC(=O)Nc1ccc(NC(=O)CC(C)n2ccnc2)cc1 (stereo not drawn) | i | -7* | i | i | i | i | i | i | i
CN(CCOc1ccc(Cl)c(Cl)c1)Cc1ccccc1 | i | i | i | i | i | x | x | x | x
O=C1C=C(c2ccccc2)CC(c2ccc(F)cc2)C1 (stereo not drawn) | i | i | i | i | i | x | x | x | x
S=C(NCCc1ccccn1)Nc1cc(Cl)cc(Cl)c1 | i | -4.53* | i | i | i | 80.8%* | i | i | i

Bioassay records: PubChem, Johns Hopkins Ion Channel Center
